Measured values taken from ChEMBL document CHEMBL4837242, “Discovery of Irbesartan Derivatives as BLT2 Agonists by Virtual Screening” (ACS Med Chem Lett, 2021).
Calls of active or inactive are those of the source. The rule behind the calls is not given here.

Experiments:
[1] = target: Leukotriene B4 receptor 1 (Homo sapiens) (UniProt Q15722); experiment: Agonist activity at human BLT1 overexpressed in CHO-K1 cells assessed as accumulation of inositol monophosphate measured after 90 mins by HTRF assay; type: functional, cell-based
How it was run: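 IP-One accumulation assay run in agonist mode, read-out inositol monophosphate as a measure of Gq activation; LTB₄ as reference agonist and positive control. EC₅₀ determinations done at least twice (n = 2).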

[2] = tested on: HepG2; experiment: (§1) Cytotoxicity against human HepG2 cells assessed as cell survival rate at 50 uM measured after 3 days by Celltiter-glo assay relative to control; type: cell-based; conditions: hepg2, 72 h, 50 µM
How it was run: (§2)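 Hep-G2 cells exposed to 50 μM compound for 3 days; ATP content measured by CellTiter-Glo luminescence as an index of metabolic activity and survival; live rate expressed as percent of DMSO control.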

[3] = target: T1, Type-1 angiotensin II receptor (Homo sapiens, UniProt P30556); experiment: Antagonist activity at human AT1 overexpressed in CHO-K1 cells in presence of 10 nM [Val5-angiotensin II measured after 90 mins by HTRF based IP-one assay; type: functional, cell-based
T1 sequence (P30556 whole entry): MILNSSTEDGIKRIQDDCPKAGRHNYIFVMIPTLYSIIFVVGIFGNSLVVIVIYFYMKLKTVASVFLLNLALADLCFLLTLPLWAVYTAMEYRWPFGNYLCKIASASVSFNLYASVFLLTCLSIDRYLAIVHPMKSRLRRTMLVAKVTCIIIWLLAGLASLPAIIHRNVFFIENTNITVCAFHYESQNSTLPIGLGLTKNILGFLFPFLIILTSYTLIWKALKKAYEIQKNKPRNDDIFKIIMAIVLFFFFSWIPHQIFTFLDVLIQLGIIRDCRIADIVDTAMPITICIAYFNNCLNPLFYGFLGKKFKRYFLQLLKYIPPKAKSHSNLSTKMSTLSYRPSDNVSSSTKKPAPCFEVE
How it was run: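 IP-One assay in antagonist mode, [Val⁵]-angiotensin II held constant at 10 nM; IP-1 accumulation read out. IC₅₀ with SEM from at least two runs (n = 2).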

[4] = target: T2, Leukotriene B4 receptor 2 (Homo sapiens, UniProt Q9NPC1); experiment: Agonist activity at human BLT2 overexpressed in CHO-K1 cells assessed as accumulation of inositol monophosphate measured after 90 mins by HTRF assay; type: functional, cell-based
T2 sequence (Q9NPC1 whole entry): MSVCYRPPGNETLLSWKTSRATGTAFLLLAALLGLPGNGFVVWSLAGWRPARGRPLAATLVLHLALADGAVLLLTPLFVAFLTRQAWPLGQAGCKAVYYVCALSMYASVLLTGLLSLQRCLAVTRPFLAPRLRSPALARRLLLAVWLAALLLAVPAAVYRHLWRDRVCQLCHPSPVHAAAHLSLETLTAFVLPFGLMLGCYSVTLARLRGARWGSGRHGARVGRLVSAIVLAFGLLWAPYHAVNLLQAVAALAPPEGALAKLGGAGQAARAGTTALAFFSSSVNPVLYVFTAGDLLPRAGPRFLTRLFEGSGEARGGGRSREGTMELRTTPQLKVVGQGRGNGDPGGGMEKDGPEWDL

[5] = as §1; type: cell-based; conditions: HepG2 cells, read-out: Activity; how it was run: as §2
[6] = tested on: HCT-116; experiment: Induction of cell proliferation in human HCT-116 cells at 0.03 uM measured after 24 hrs by celltiter blue reagent based fluorescent assay; type: functional
How it was run: (§3)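 HCT116 seeded at 5 × 10³ cells/well, grown 72 h, then treated 24 h with compound alone or with BLT2 antagonist Ly255283 (1 μM); CellTiterBlue added for the final 4 h, resorufin fluorescence read. Mean ± SEM, n = 3.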

[7] = tested on: HCT-116; experiment: Induction of cell proliferation in human HCT-116 cells at 0.1 to 1 uM measured after 24 hrs by celltiter blue reagent based fluorescent assay; type: functional; how it was run: as §3

Sequence of Leukotriene B4 receptor 1 (Homo sapiens) (Q15722 whole entry): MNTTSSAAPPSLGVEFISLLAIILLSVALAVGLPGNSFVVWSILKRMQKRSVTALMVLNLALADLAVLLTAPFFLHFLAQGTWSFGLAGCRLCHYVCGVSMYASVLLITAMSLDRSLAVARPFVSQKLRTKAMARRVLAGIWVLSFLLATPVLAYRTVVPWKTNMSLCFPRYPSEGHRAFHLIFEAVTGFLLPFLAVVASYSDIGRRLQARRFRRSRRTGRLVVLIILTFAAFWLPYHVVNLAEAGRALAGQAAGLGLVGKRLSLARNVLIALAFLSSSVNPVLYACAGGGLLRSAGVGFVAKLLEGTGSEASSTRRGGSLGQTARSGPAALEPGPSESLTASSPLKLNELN

Row | Compound | Activity [1] | IC50 ([3]; read-out: IC50) | EC50 ([4]; cho-k1) | EC50 ([4]; read-out: EC50) | further results
1 | O=C(O)c1ccccc1-c1ccc(CN2C(=O)C3(CCCC3)N=C2c2ccccc2)cc1 | inactive | > 10000 nM | Not Active | – | Activity [2]: Non-Toxic
2 | CC(C(=O)O)c1ccc2c(c1)CC(=O)c1ccccc1S2 (stereo not given) [ZALTOPROFEN] | – | – | Not Active | – | –
3 | CCCCC1=NC(C)(C)C(=O)N1Cc1ccc(-c2ccccc2-c2nnn[nH]2)cc1 | inactive | 32 nM | – | 8140 nM | viability at 72 h, 50 µM [5]: 56%
4 | CCCCC1=NC(C)(c2ccccc2)C(=O)N1Cc1ccc(-c2ccccc2-c2nnn[nH]2)cc1 (stereo not given) | inactive | 25 nM | – | 550 nM | viability at 72 h, 50 µM [5]: 56%
5 | CCCCC1NC(C)(C)C(=O)N1Cc1ccc(-c2ccccc2-c2nnn[nH]2)cc1 (stereo not given) | – | 390 nM | – | – | viability at 72 h, 50 µM [5]: 77%
6 | CSc1ccc(C(=O)/C=C/c2cc(C)c(OC(C)(C)C(=O)O)c(C)c2)cc1 [ELAFIBRANOR] | – | – | Not Active | – | –
7 | O=C(O)COc1ccc(C(=O)c2cccs2)c(Cl)c1Cl | – | – | Not Active | – | –
8 | CCCCC1=NC2(CCCC2)C(=O)N1Cc1ccc(-c2ccccc2C(=O)O)cc1 | – | 190 nM | – | – | –
9 | O=C(O)c1ccccc1-c1ccc(CN2C(=O)C3(CCCC3)N=C2CCc2ccccc2)cc1 | inactive | – | Not Active | – | Activity [2]: Non-Toxic; IC50 ([3]; cho-k1): Not Active
10 | CCCC[C@H]1N(Cc2ccc(-c3ccccc3-c3nnn[nH]3)cc2)C(=O)[C@H]2CCCN21 | inactive | 10000 nM | – | 7500 nM | viability at 72 h, 50 µM [5]: 88%
11 | CCCCC1NC(=O)C2(CCCC2)N1Cc1ccc(-c2ccccc2C(=O)O)cc1 (stereo not given) | inactive | 7750 nM | – | 24200 nM | Activity [2]: Non-Toxic
12 | CCOc1nc2cccc(C(=O)O)c2n1Cc1ccc(-c2ccccc2-c2noc(=O)[nH]2)cc1 [AZILSARTAN] | – | – | Not Active | – | –
13 | CCCCC(=O)N(Cc1ccc(-c2ccccc2C(=O)O)cc1)c1ccccc1 | – | – | – | – | Activity [6]: Active
14 | CCc1cc(C(C)=O)c(O)cc1OCCCCCC(C)(C)c1nn[nH]n1 | – | – | – | – | Activity [7]: inactive
15 | O=C(O)Cn1c2c(c3cc(F)ccc31)CN(C(=O)c1cccc3ccccc13)CC2 [SETIPIPRANT] | – | – | Not Active | – | –
16 | CCCCC1=NC2(CCCCC2)C(=O)N1Cc1ccc(-c2ccccc2C(=O)O)cc1 | inactive | 155 nM | – | 860 nM | –
17 | O=C(O)c1ccccc1-c1ccc(CN2C(=O)C3(CCCC3)N=C2Cc2ccccc2)cc1 | – | 8650 nM | – | – | viability at 72 h, 50 µM [5]: 79%
18 | CCOc1nc2cccc(C(=O)O)c2n1Cc1ccc(-c2ccccc2-c2nnn[nH]2)cc1 | – | – | – | 15000 nM | –
19 | CCCCC1(C2CCCC2)Cc2cc(OCCCC(=O)O)c(Cl)c(Cl)c2C1=O (stereo not given) | – | – | Not Active | – | –
20 | C[C@H](CCC(=O)O)[C@H]1CC[C@H]2[C@@H]3[C@H](O)C[C@@H]4C[C@H](O)CC[C@]4(C)[C@H]3CC[C@]12C [CHENODIOL] | – | – | Not Active | – | –
21 | CCCCC1=NC2(CCCC2)C(=O)N1Cc1ccc(-c2ccccc2-c2nnn[nH]2)cc1 [IRBESARTAN] | inactive | – | – | 410 nM | Activity [6]: 88%
22 | CCCCC1=NC(C)(C(C)C)C(=O)N1Cc1ccc(-c2ccccc2-c2nnn[nH]2)cc1 (stereo not given) | inactive | 15 nM | – | 67.6 nM | Activity [6]: Active; Activity [2]: Non-Toxic
23 | CCCC[C@@H]1N(Cc2ccc(-c3ccccc3-c3nnn[nH]3)cc2)C(=O)[C@@H]2CCCN12 | inactive | 1010 nM | Not Active | – | viability at 72 h, 50 µM [5]: 89%
24 | CCCCC(=O)N(Cc1ccc(-c2ccccc2-c2nnn[nH]2)cc1)[C@H](C(=O)O)C(C)C | – | – | – | 16000 nM | –
